Assay results taken from PMC9512414 (International Journal of Nanomedicine, 2022).

System: lung tumor
Experiment: 18F-FDG PET imaging of Kras metastatic lung cancer patients
Type: in vivo
Conditions: Kras metastatic patients (Stage IV), in relation to control groups
Method in brief: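 Patients had 18F-FDG PET/CT at baseline before combined test treatment, after three treatment cycles (interim), and after treatment ended (late). Each patient had at least two scans. Images were reconstructed by ordered subset expectation maximization with six iterations and 12 subsets.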

B1: Daclizumab: FDA-approved drug, CD25 inhibitor (antibody, chains of the INN, looked up, V domains shown)
VH: QVQLVQSGAEVKKPGSSVKVSCKASGYTFTSYRMHWVRQAPGQGLEWIGYINPSTGYTEYNQKFKDKATITADESTNTAYMELSSLRSEDTAVYYCARGGGVFDYWGQGTLVTVSS
VL: DIQMTQSPSTLSASVGDRVTITCSASSSISYMHWYQQKPGKAPKLLIYTTSNLASGVPARFSGSGSGTEFTLTISSLQPDDFATYYCHQRSTYPLTFGQGTKVEVK
- tumor burden by comparative 18F-FDG PET imaging: lower tumor burden
